Measurements: ChEMBL document CHEMBL6071194, “Building Metabolically Stable and Potent Anti-HIV Thioether-Lipid Analogues of Tenofovir Exalidex: A thorough Pharmacological Analysis” (J Med Chem, 2024)

Legend:
[1] = Therapeutic index, ratio of CC50 for HEK293T cells to IC50 for HIV-1 sub-type-C MJ4 infected in HEK293T cells; format: toxicity, cell-based; conditions: human, read-out: Ratio CC50/IC50
Outline: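 HEK293T cells (2 × 10⁴/well) with HSA-formulated compound (5:1 molar), 3-fold dilutions, 48 h at 37 °C. […] IC50 from luciferase after single-cycle infection with HIV-like particles carrying MJ4 subtype C RT/IN, over the noncytotoxic range.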

[2] = Prodrug conversion in C57BL/6 mouse liver assessed as Tmax of TFV metabolite at 10 mg/kg, po measured for 24 hrs by LC-MS/MS analysis; format: ADME, organism-based; conditions: in vivo
Outline: (§1)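 After a single 10 mg/kg gavage (10% EtOH/90% olive oil) in male C57BL/6 mice, liver, kidney and brain were collected at 1, 4 and 24 h (n = 3 per time point). Tissues were rinsed in ice-cold saline and homogenized in ice-cold PBS pH 7.4 (3× weight for brain, 5× for liver and kidney). Prodrug and TFV were measured by LC–MS/MS; AUC0–24h by the linear trapezoidal rule.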

[3] = Prodrug conversion in C57BL/6 mouse liver assessed as Cmax of TFV metabolite at 10 mg/kg, po measured for 24 hrs by LC-MS/MS analysis; format: ADME, organism-based; conditions: in vivo; outline: as §1
[4] = Prodrug conversion in C57BL/6 mouse liver assessed as AUC (0 to 24 hrs) of TFV metabolite at 10 mg/kg, po measured for 24 hrs by LC-MS/MS analysis; format: ADME, organism-based; conditions: in vivo; outline: as §1
[5] = Ratio of AUC (0 to 24 hrs) of prodrug to TFV metabolite in C57BL/6 mouse liver at 10 mg/kg, po measured for 24 hrs by LC-MS/MS analysis; format: ADME, organism-based; conditions: in vivo; outline: as §1
[6] = Clearance in C57BL/6 mouse plasma at 3 mg/kg, iv measured for 8 hrs by LC-MS/MS analysis; format: ADME, organism-based; conditions: in vivo
Outline: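 Male C57BL/6 mice got a single 3 mg/kg i.v. dose in 10% PEG-300, 10% Solutol HS-15 and 80% saline, n = 3 per time point. Retro-orbital blood was taken at 0.1–8 h and plasma prodrug measured by LC–MS/MS. AUC0–8h used the trapezoidal rule; Cl = Dose/AUC0–8h.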

[7] = Clearance in C57BL/6 mouse plasma at 10 mg/kg, po measured for 24 hrs by LC-MS/MS analysis; format: ADME, organism-based; conditions: in vivo
Outline: (§2)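 Male C57BL/6 mice (8–12 weeks, 20–30 g) got a single gavage of 10 mg/kg in 10% EtOH/90% olive oil, n = 3 per time point with sparse sampling. Retro-orbital blood was taken at 0.25–24 h and plasma spun off. Prodrug and TFV were measured by LC–MS/MS.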

[8] = Prodrug conversion in C57BL/6 mouse plasma assessed as Tmax of TFV metabolite at 10 mg/kg, po measured for 24 hrs by LC-MS/MS analysis; format: ADME, organism-based; conditions: in vivo; outline: as §2
[9] = Prodrug conversion in C57BL/6 mouse plasma assessed as Cmax of TFV metabolite at 10 mg/kg, po measured for 24 hrs by LC-MS/MS analysis; format: ADME, organism-based; conditions: in vivo; outline: as §2
[10] = Prodrug conversion in C57BL/6 mouse plasma assessed as AUC (0 to 24 hrs) of TFV metabolite at 10 mg/kg, po measured for 24 hrs by LC-MS/MS analysis; format: ADME, organism-based; conditions: in vivo; outline: as §2
[11] = Ratio of AUC (0 to 24 hrs) of prodrug to TFV metabolite in C57BL/6 mouse plasma at 10 mg/kg, po measured for 24 hrs by LC-MS/MS analysis; format: ADME, organism-based; conditions: in vivo; outline: as §2
[12] = Prodrug conversion in C57BL/6 mouse kidney assessed as Tmax of TFV metabolite at 10 mg/kg, po measured for 24 hrs by LC-MS/MS analysis; format: ADME, organism-based; conditions: in vivo; outline: as §1
[13] = Prodrug conversion in C57BL/6 mouse kidney assessed as Cmax of TFV metabolite at 10 mg/kg, po measured for 24 hrs by LC-MS/MS analysis; format: ADME, organism-based; conditions: in vivo; outline: as §1
[14] = Prodrug conversion in C57BL/6 mouse kidney assessed as AUC (0 to 24 hrs) of TFV metabolite at 10 mg/kg, po measured for 24 hrs by LC-MS/MS analysis; format: ADME, organism-based; conditions: in vivo; outline: as §1
[15] = Metabolic stability in human liver microsomes assessed as half life; format: ADME, Microsome
Outline: (§3)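 Human liver microsomes (1 mg/mL) in 100 mM potassium phosphate were preincubated with 3 µM test compound (final) at 37 °C for 5 min, then started with NADPH. Duplicate aliquots at 0, 15, 30, 60 and 120 min were quenched in cold MeOH with internal standard and analysed by LC–MS/MS. Values were normalized to 0 min; a no-NADPH control was read at 120 min.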

[16] = Tmax in C57BL/6 mouse kidney at 10 mg/kg, po measured for 24 hrs by LC-MS/MS analysis; format: ADME, organism-based; outline: as §1
[17] = Ratio of AUC (0 to 24 hrs) of prodrug to TFV metabolite in C57BL/6 mouse kidney at 10 mg/kg, po measured for 24 hrs by LC-MS/MS analysis; format: ADME, organism-based; conditions: in vivo; outline: as §1
[18] = Tmax in C57BL/6 mouse brain at 10 mg/kg, po measured for 24 hrs by LC-MS/MS analysis; format: ADME, organism-based; outline: as §1
[19] = Stability in human liver microsomes assessed as compound remaining at 3 uM pretreated for 5 mins followed by NADPH addition measured upto 120 mins by LC-MS/MS analysis; format: ADME, Microsome; conditions: 2.083 h, time < 125 min; outline: as §3
[20] = Tmax in C57BL/6 mouse liver at 10 mg/kg, po measured for 24 hrs by LC-MS/MS analysis; format: ADME, organism-based; outline: as §1
[21] = Half life in C57BL/6 mouse plasma at 10 mg/kg, po measured for 24 hrs by LC-MS/MS analysis; format: ADME, organism-based; conditions: in vivo; outline: as §2
[22] = Volume of distribution in C57BL/6 mouse plasma at 10 mg/kg, po measured for 24 hrs by LC-MS/MS analysis; format: ADME, organism-based; conditions: in vivo; outline: as §2

CCCCCCCCCCCCCCCCSCCCOP(=O)(O)CO[C@H](C)Cn1cnc2c(N)ncnc21.N
selectivity ratio [1]: 4980 | Tmax [2]: 4 h | Cmax [3]: 1440 ng/mL | AUC [4]: 29100 ng·h/mL | Ratio [5]: 0.222 | CL [6]: 147 mL/min/kg | CL [7]: 147 mL/min/kg | Tmax [8]: 4 h | Cmax [9]: 39.4 ng/mL | AUC [10]: 657 ng·h/mL | Ratio [11]: 0.333 | Tmax [12]: 4 h | Cmax [13]: 695 ng/mL | AUC [14]: 14600 ng·h/mL

C[C@H](Cn1cnc2c(N)ncnc21)OCP(=O)(O)OCCCOCCCCCCCCCCCCCCCC(F)(F)F.N
half-life [15]: 2 h

COC(=O)CCCCCCCCCCCCCCCSCCCOP(=O)(O)CO[C@H](C)Cn1cnc2c(N)ncnc21
selectivity ratio [1]: > 70

C[C@H](Cn1cnc2c(N)ncnc21)OCP(=O)(O)OCCCSCCCCCCCCCCCCc1ccc(F)cc1.N
selectivity ratio [1]: > 11100 | Tmax [2]: 24 h | Cmax [3]: 3980 ng/mL | AUC [4]: 72500 ng·h/mL | Ratio [5]: 0.877 | CL [6]: 134 mL/min/kg | CL [7]: 134 mL/min/kg | Tmax [8]: 4 h | AUC [10]: 635 ng·h/mL | Tmax [16]: 4 h | Tmax [12]: 24 h | Cmax [13]: 1420 ng/mL | Ratio [17]: 0.322 | Tmax [18]: 4 h | AUC [14]: 23800 ng·h/mL

CCCCCCCCCCCCCSCCCCCCOP(=O)(O)CO[C@H](C)Cn1cnc2c(N)ncnc21
selectivity ratio [1]: > 1370

CCCCCCCSCCCCCCCCCCCCOP(=O)(O)CO[C@H](C)Cn1cnc2c(N)ncnc21
selectivity ratio [1]: > 296

C[C@H](Cn1cnc2c(N)ncnc21)OCP(=O)(O)OCCCSCCCCCCCCCCC#Cc1ccc(F)cc1
selectivity ratio [1]: > 10000

C[C@H](Cn1cnc2c(N)ncnc21)OCP(=O)(O)OCCCSCCCCCCCCCCCCC#C[Si](C)(C)C
selectivity ratio [1]: > 4170

C#CCCCCCCCCCCCCCCSCCCOP(=O)(O)CO[C@H](C)Cn1cnc2c(N)ncnc21
selectivity ratio [1]: > 3570

CCCCCCCCCCSCCCCCCCCCOP(=O)(O)CO[C@H](C)Cn1cnc2c(N)ncnc21
selectivity ratio [1]: > 1720

C[C@H](Cn1cnc2c(N)ncnc21)OCP(=O)(O)OCCCSCCCCCCCCCCCOc1ccccc1.N
Stability [19]: 69% | selectivity ratio [1]: > 8060

C[C@H](Cn1cnc2c(N)ncnc21)OCP(=O)(O)OCCCSCCCCCCCCCCCOC1CCCCC1
selectivity ratio [1]: > 542

CCCCCCCCCCCCCCCCCSCCOP(=O)(O)CO[C@H](C)Cn1cnc2c(N)ncnc21
selectivity ratio [1]: 7150

C[C@H](Cn1cnc2c(N)ncnc21)OCP(=O)(O)OCCCSCCCCCCCCCCCCC1CCCCC1.N
selectivity ratio [1]: > 2000 | Tmax [20]: 4 h | Tmax [2]: 24 h | Cmax [3]: 3900 ng/mL | AUC [4]: 66600 ng·h/mL | Ratio [5]: 0.411 | CL [6]: 85.8 mL/min/kg | t1/2 [21]: 3.07 h | CL [7]: 85.8 mL/min/kg | Vd [22]: 228 L/kg | Tmax [8]: 4 h | Cmax [9]: 47.8 ng/mL | AUC [10]: 740 ng·h/mL | Ratio [11]: 1.44 | Tmax [16]: 4 h | Tmax [12]: 24 h | Ratio [17]: 0.488 | AUC [14]: 22100 ng·h/mL

C[C@H](Cn1cnc2c(N)ncnc21)OCP(=O)(O)OCCCSCCCCCCCCCCCCc1ccccc1
selectivity ratio [1]: > 12500

C[C@H](Cn1cnc2c(N)ncnc21)OCP(=O)(O)OCCCSCCCCCCCCCCCCC#CC(C)(C)C
selectivity ratio [1]: > 516

C[C@H](Cn1cnc2c(N)ncnc21)OCP(=O)(O)OCCCSCCCCCCCCCCCCCCC(C)(C)C
selectivity ratio [1]: 138

C[C@H](Cn1cnc2c(N)ncnc21)OCP(=O)(O)OCCCSCCCCCCCCCCCSc1ccccc1
selectivity ratio [1]: > 594

CCCCCCCCCCCCCCSCCCOP(=O)(O)CO[C@H](C)Cn1cnc2c(N)ncnc21
selectivity ratio [1]: > 16700

CCCCCCCCCCCCSCCCOP(=O)(O)CO[C@H](C)Cn1cnc2c(N)ncnc21
selectivity ratio [1]: > 532

C[C@H](Cn1cnc2c(N)ncnc21)OCP(=O)(O)OCCCSCCCCCCCCCCC#Cc1ccccc1
selectivity ratio [1]: > 12500

CC(C)[Si](C#CCCCCCCCCCCCSCCCOP(=O)(O)CO[C@H](C)Cn1cnc2c(N)ncnc21)(C(C)C)C(C)C
selectivity ratio [1]: 224

C[C@H](Cn1cnc2c(N)ncnc21)OCP(=O)(O)OCCCSCCCCCCCCCCC#CC1CCCCC1
selectivity ratio [1]: > 7580

C[C@H](Cn1cnc2c(N)ncnc21)OCP(=O)(O)OCCCSCCCCCCCCCCCOc1ccc(F)cc1.N
Stability [19]: 85% | selectivity ratio [1]: 6250

CCCCSCCCCCCCCCCCCCCCOP(=O)(O)CO[C@H](C)Cn1cnc2c(N)ncnc21
selectivity ratio [1]: > 331

CCCCCCCCCCCCCCCCOCCCOP(=O)(O)CO[C@H](C)Cn1cnc2c(N)ncnc21 [TENOFOVIR EXALIDEX]
selectivity ratio [1]: 5420
